Experimental data: ChEMBL document CHEMBL4689842, “EUbOPEN Chemogenomics Library wave 1” (2021)

System: U2OS
Assay: Multiplex assay against U2OS
Format: toxicity, cell-based
Conditions: human
How it was run: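 Compound was added to live cells that had been stained at seeding with Hoechst33342, BioTracker Green Microtubule Cytoskeleton Dye, MitoTracker Red and Annexin V Alexa Fluor 680, and imaging followed on a CQ1 microscope at 37°C and 5% CO2. CellPathfinder machine-learning gating divided cells into Hoechst high-intensity objects or normal cells, normal cells into healthy, pyknosed or fragmented nuclei, and pyknosed cells into mitotic or apoptotic. Tubulin, mitochondrial-mass and membrane-permeability phenotypes are per cents of healthy-nucleus cells.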

[1] = 12 h, 1 µM, compound concentration 1 uM, replicate 1
[2] = 12 h, 1 µM, compound concentration 1 uM, replicate 2
[3] = 12 h, 10 µM, compound concentration 10 uM, replicate 1
[4] = 12 h, 10 µM, compound concentration 10 uM, replicate 2
[5] = 24 h, 1 µM, compound concentration 1 uM, replicate 1
[6] = 24 h, 1 µM, compound concentration 1 uM, replicate 2
[7] = 24 h, 10 µM, compound concentration 10 uM, replicate 1
[8] = 24 h, 10 µM, compound concentration 10 uM, replicate 2
[9] = 48 h, 1 µM, compound concentration 1 uM, replicate 1
[10] = 48 h, 1 µM, compound concentration 1 uM, replicate 2
[11] = 48 h, 10 µM, compound concentration 10 uM, replicate 1
[12] = 48 h, 10 µM, compound concentration 10 uM, replicate 2

CC(C)c1cc(Nc2nc(N3CCC[C@H](N)C3)ncc2C(N)=O)cc(C(C)C)n1
Population Apoptotic (%) [1]: 51%
Population Fragmented Nuclei (%) [1]: 8%
Population Healthy Nuclei (%) [1]: 67%
Population Hoechst High Intensity Objects (%) [1]: 5%
Population Membrane Permeable-Phenotype (%) [1]: 22%
Population Mitochondria Different-Phenotype (%) [1]: 89%
Population Mitotic Cells (%) [1]: 48%
Population Normal (%) [1]: 94%
Population Pyknosed Nuclei (%) [1]: 23%
Population Tubulin-Different-Phenotype (%) [1]: 100%
Total Cell Count [1]: 201
Population Apoptotic (%) [2]: 44%
Population Fragmented Nuclei (%) [2]: 12%
Population Healthy Nuclei (%) [2]: 75%
Population Hoechst High Intensity Objects (%) [2]: 9%
Population Membrane Permeable-Phenotype (%) [2]: 16%
Population Mitochondria Different-Phenotype (%) [2]: 92%
Population Mitotic Cells (%) [2]: 55%
Population Normal (%) [2]: 90%
Population Pyknosed Nuclei (%) [2]: 12%
Population Tubulin-Different-Phenotype (%) [2]: 96%
Total Cell Count [2]: 82
Population Apoptotic (%) [3]: 64%
Population Fragmented Nuclei (%) [3]: 23%
Population Healthy Nuclei (%) [3]: 39%
Population Hoechst High Intensity Objects (%) [3]: 4%
Population Membrane Permeable-Phenotype (%) [3]: 88%
Population Mitochondria Different-Phenotype (%) [3]: 98%
Population Mitotic Cells (%) [3]: 35%
Population Normal (%) [3]: 95%
Population Pyknosed Nuclei (%) [3]: 37%
Total Cell Count [3]: 161
Population Apoptotic (%) [4]: 65%
Population Fragmented Nuclei (%) [4]: 19%
Population Healthy Nuclei (%) [4]: 31%
Population Hoechst High Intensity Objects (%) [4]: 14%
Population Membrane Permeable-Phenotype (%) [4]: 100%
Population Mitochondria Different-Phenotype (%) [4]: 93%
Population Mitotic Cells (%) [4]: 34%
Population Normal (%) [4]: 85%
Population Pyknosed Nuclei (%) [4]: 48%
Population Tubulin-Different-Phenotype (%) [4]: 100%
Total Cell Count [4]: 55
Population Apoptotic (%) [5]: 57%
Population Fragmented Nuclei (%) [5]: 9%
Population Healthy Nuclei (%) [5]: 61%
Population Hoechst High Intensity Objects (%) [5]: 6%
Population Membrane Permeable-Phenotype (%) [5]: 22%
Population Mitochondria Different-Phenotype (%) [5]: 90%
Population Mitotic Cells (%) [5]: 42%
Population Normal (%) [5]: 93%
Population Pyknosed Nuclei (%) [5]: 29%
Population Tubulin-Different-Phenotype (%) [5]: 98%
Total Cell Count [5]: 206
Population Apoptotic (%) [6]: 26%
Population Fragmented Nuclei (%) [6]: 10%
Population Healthy Nuclei (%) [6]: 68%
Population Hoechst High Intensity Objects (%) [6]: 5%
Population Membrane Permeable-Phenotype (%) [6]: 30%
Population Mitochondria Different-Phenotype (%) [6]: 96%
Population Mitotic Cells (%) [6]: 73%
Population Normal (%) [6]: 94%
Population Pyknosed Nuclei (%) [6]: 20%
Population Tubulin-Different-Phenotype (%) [6]: 94%
Total Cell Count [6]: 77
Population Apoptotic (%) [7]: 74%
Population Fragmented Nuclei (%) [7]: 32%
Population Hoechst High Intensity Objects (%) [7]: 9%
Population Membrane Permeable-Phenotype (%) [7]: 97%
Population Mitochondria Different-Phenotype (%) [7]: 100%
Population Mitotic Cells (%) [7]: 25%
Population Normal (%) [7]: 90%
Population Pyknosed Nuclei (%) [7]: 44%
Population Tubulin-Different-Phenotype (%) [7]: 97%
Total Cell Count [7]: 167
Population Apoptotic (%) [8]: 84%
Population Fragmented Nuclei (%) [8]: 23%
Population Healthy Nuclei (%) [8]: 23%
Population Hoechst High Intensity Objects (%) [8]: 17%
Population Membrane Permeable-Phenotype (%) [8]: 100%
Population Mitochondria Different-Phenotype (%) [8]: 90%
Population Mitotic Cells (%) [8]: 16%
Population Normal (%) [8]: 82%
Population Pyknosed Nuclei (%) [8]: 53%
Population Tubulin-Different-Phenotype (%) [8]: 100%
Total Cell Count [8]: 57
Population Apoptotic (%) [9]: 54%
Population Fragmented Nuclei (%) [9]: 17%
Population Healthy Nuclei (%) [9]: 45%
Population Hoechst High Intensity Objects (%) [9]: 7%
Population Membrane Permeable-Phenotype (%) [9]: 26%
Population Mitochondria Different-Phenotype (%) [9]: 83%
Population Mitotic Cells (%) [9]: 45%
Population Normal (%) [9]: 92%
Population Pyknosed Nuclei (%) [9]: 37%
Population Tubulin-Different-Phenotype (%) [9]: 94%
Total Cell Count [9]: 249
Population Apoptotic (%) [10]: 52%
Population Fragmented Nuclei (%) [10]: 14%
Population Healthy Nuclei (%) [10]: 60%
Population Hoechst High Intensity Objects (%) [10]: 3%
Population Membrane Permeable-Phenotype (%) [10]: 46%
Population Mitochondria Different-Phenotype (%) [10]: 88%
Population Mitotic Cells (%) [10]: 47%
Population Normal (%) [10]: 96%
Population Pyknosed Nuclei (%) [10]: 25%
Population Tubulin-Different-Phenotype (%) [10]: 96%
Total Cell Count [10]: 86
Population Apoptotic (%) [11]: 89%
Population Fragmented Nuclei (%) [11]: 36%
Population Healthy Nuclei (%) [11]: 5%
Population Hoechst High Intensity Objects (%) [11]: 15%
Population Membrane Permeable-Phenotype (%) [11]: 100%
Population Mitochondria Different-Phenotype (%) [11]: 100%
Population Mitotic Cells (%) [11]: 10%
Population Normal (%) [11]: 84%
Population Pyknosed Nuclei (%) [11]: 58%
Population Tubulin-Different-Phenotype (%) [11]: 100%
Total Cell Count [11]: 155
Population Apoptotic (%) [12]: 95%
Population Fragmented Nuclei (%) [12]: 34%
Population Healthy Nuclei (%) [12]: 9%
Population Hoechst High Intensity Objects (%) [12]: 26%
Population Mitotic Cells (%) [12]: 4%
Population Normal (%) [12]: 73%
Population Pyknosed Nuclei (%) [12]: 56%
Total Cell Count [12]: 56
